Experimental data taken from ChEMBL document CHEMBL5634114, “Galantamine-memantine hybrids for Alzheimer's disease: The influence of linker rigidity in biological activity and pharmacokinetic properties” (Eur J Med Chem, 2023).
Values after ≈ are worked out from the molar mass of the structure shown.

Experiments:
Acetylcholinesterase = Acetylcholinesterase (Homo sapiens, UniProt P22303); test: Inhibition of recombinant human AChE using acetylthiocholine as substrate preincubated for 20 mins followed by substrate addition measured for 3 mins by Ellman's method
Summary of the method: (§1)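 Ellman assay at 37 °C in 0.1 M phosphate buffer pH 8.0 with 340 µM DTNB and 0.02 U/mL enzyme (recombinant human AChE or human serum BChE). Inhibitor at increasing concentrations was preincubated with enzyme for 20 min before adding 550 µM acetylthiocholine (AChE) or butyrylthiocholine (BChE). Absorbance at 412 nm was monitored for 3 min, with a blank lacking enzyme. Triplicates; IC50 from log concentration–inhibition curves; at least two experiments.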

[1] = Metabolic stability in mouse plasma assessed as half life at 2 uM incubated for 2 hrs by LC-MS/MS analysis; format: ADME, cell-free
Summary of the method: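 Compound at 2 µM final (0.5% DMSO) in prewarmed mouse plasma at 37 °C. Samples taken at 0, 5, 15, 30, 60 and 120 min were quenched in cold CH3CN with internal standard, centrifuged, diluted with water and analyzed by LC-MS/MS (MRM, positive ESI). Half-life calculated from the time course.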

[2] = Aqueous kinetic solubility in PBS at 250 uM incubated for 24 hrs […]; format: physicochemical; settings: read-out: Kinetic_solubility
Rattus norvegicus = species: Rattus norvegicus; test: Selectivity index, ratio of IC50 for NMDA/glycine-activated rat GluN1/Glu2A expressed in xenopus laevis oocytes to IC50 for NMDA/glycine-activated rat GluN1/Glu2B expressed in xenopus laevis oocytes; format: cell-based
Summary of the method: (§2)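 Xenopus oocytes (stage IV–V) were injected with GluN1 plus GluN2A or GluN1 plus GluN2B cRNA (1:1) and kept 3–4 days at 18 °C. Two-electrode voltage clamp was run in saline with 2 mM CaCl2, pH 7.5. Currents were evoked by 100 µM NMDA plus 10 µM glycine, with compound co-applied at 0.01–100 µM in 10-fold steps. […] The selectivity index is the GluN1/2A IC50 divided by the GluN1/2B IC50.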

Cholinesterase = Cholinesterase (Homo sapiens, UniProt P06276); test: Inhibition of human serum BChE using butyrylthiocholine as substrate preincubated for 20 mins followed by substrate addition measured for 3 mins by Ellman's method; format: cell-free; summary of the method: as §1
[3] = biological target: Glutamate NMDA receptor; Grin1/Grin2a (Rattus norvegicus, UniProt P35439+Q00959); test: Inhibition of NMDA/glycine-activated rat GluN1/Glu2A expressed in xenopus laevis oocytes at -75 mV holding potential by voltage clamp method; format: cell-based, Oocyte; summary of the method: as §2
[4] = biological target: Glutamate NMDA receptor; Grin1/Grin2b (Rattus norvegicus, UniProt P35439+Q00960); test: Inhibition of NMDA/glycine-activated rat GluN1/Glu2B expressed in xenopus laevis oocytes at -75 mV holding potential by voltage clamp method; format: cell-based, Oocyte; summary of the method: as §2
[5] = Metabolic stability in mouse liver microsomes assessed as half life at 5 uM preincubated for 15 mins followed by NADPH/G6P/G6PDH measured for 1 hr by LC-MS/MS analysis; format: ADME, Microsome; settings: time 75 min
Summary of the method: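 Mouse liver microsomes with compound at 5 µM final (0.1% DMSO) in 0.1 M Tris-HCl pH 7.5, preincubated 15 min at 37 °C. NADPH, G6P, G6PDH and MgCl2 were then added and incubation continued for 1 h. Samples at 0, 5, 15, 30 and 60 min were quenched in cold CH3CN with internal standard and analyzed by LC-MS/MS. A no-cofactor microsome control was run at 0 and 60 min.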

[6] = Volume of distribution in CD-1 mouse at 3 mg/kg, iv measured for 240 mins; format: ADME, organism-based; settings: in vivo
Summary of the method: (§3)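 Male CD1 mice (22–24 g) dosed IV at 3 mg/kg in PEG400/Tween 80/saline 10/10/80 v/v. Three animals per time point. Blood taken at 0, 5, 30, 60, 120 and 240 min. Plasma extracted with cold CH3CN plus internal standard and quantified by LC-MS/MS (MRM) against a 1 nM–10 µM calibration curve in blank plasma. Parameters were obtained by fitting the plasma concentration–time profile.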

[7] = Cmax in CD-1 mouse at 3 mg/kg, iv measured for 240 mins; format: ADME, organism-based; settings: in vivo; summary of the method: as §3
[8] = Clearance in CD-1 mouse at 3 mg/kg, iv measured for 240 mins; format: ADME, organism-based; settings: in vivo; summary of the method: as §3
[9] = Metabolic stability in mouse liver microsomes assessed as half life at 5 uM preincubated for 15 mins followed by UDPGA/D-saccharic acid lactone measured for 1 hr by LC-MS/MS analysis; format: ADME, Microsome; settings: time 75 min
Summary of the method: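 Mouse liver microsomes with alamethicin and compound at 5 µM final (0.1% DMSO) in 0.1 M Tris-HCl pH 7.5, preincubated 15 min at 37 °C. UDPGA, p-saccharic acid lactone and MgCl2 were then added and incubation continued for 1 h. Samples at 0, 5, 15, 30 and 60 min were quenched in cold CH3CN with internal standard and analyzed by LC-MS/MS. A no-cofactor control was run at 0 and 60 min.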

[10] = Drug concentration in brain of in CD-1 mouse at 3 mg/kg, iv measured for 30 mins; format: ADME, organism-based; settings: read-out: Ct
Summary of the method: (§4)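 Male CD1 mice dosed IV at 3 mg/kg in PEG400/Tween 80/saline 10/10/80. Three mice per time point. Whole brains were homogenized in 4 vol PBS:protease inhibitor (100:1), extracted with cold CH3CN plus internal standard and measured by LC-MS/MS (MRM) against a 1 nM–10 µM calibration in naïve brain homogenate. Levels were normalized per 100 mg brain/mL, with protein content checked by BCA.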

[11] = Drug concentration in brain of in CD-1 mouse at 3 mg/kg, iv measured for 120 mins; format: ADME, organism-based; settings: read-out: Ct; summary of the method: as §4
[12] = AUC in CD-1 mouse at 3 mg/kg, iv measured for 240 mins; format: ADME, organism-based; settings: in vivo; summary of the method: as §3
[13] = Drug concentration in brain of in CD-1 mouse at 3 mg/kg, iv measured for 240 mins; format: ADME, organism-based; settings: read-out: Ct; summary of the method: as §4
[14] = Half life in CD-1 mouse at 3 mg/kg, iv measured for 240 mins; format: ADME, organism-based; settings: in vivo; summary of the method: as §3
[15] = Drug concentration in brain of in CD-1 mouse at 3 mg/kg, iv measured for 60 mins; format: ADME, organism-based; settings: read-out: Ct; summary of the method: as §4
[16] = Tmax in CD-1 mouse at 3 mg/kg, iv measured for 240 mins; format: ADME, organism-based; settings: in vivo; summary of the method: as §3

Chain of Glutamate NMDA receptor; Grin1/Grin2a (Q00959 whole entry, other chains not shown): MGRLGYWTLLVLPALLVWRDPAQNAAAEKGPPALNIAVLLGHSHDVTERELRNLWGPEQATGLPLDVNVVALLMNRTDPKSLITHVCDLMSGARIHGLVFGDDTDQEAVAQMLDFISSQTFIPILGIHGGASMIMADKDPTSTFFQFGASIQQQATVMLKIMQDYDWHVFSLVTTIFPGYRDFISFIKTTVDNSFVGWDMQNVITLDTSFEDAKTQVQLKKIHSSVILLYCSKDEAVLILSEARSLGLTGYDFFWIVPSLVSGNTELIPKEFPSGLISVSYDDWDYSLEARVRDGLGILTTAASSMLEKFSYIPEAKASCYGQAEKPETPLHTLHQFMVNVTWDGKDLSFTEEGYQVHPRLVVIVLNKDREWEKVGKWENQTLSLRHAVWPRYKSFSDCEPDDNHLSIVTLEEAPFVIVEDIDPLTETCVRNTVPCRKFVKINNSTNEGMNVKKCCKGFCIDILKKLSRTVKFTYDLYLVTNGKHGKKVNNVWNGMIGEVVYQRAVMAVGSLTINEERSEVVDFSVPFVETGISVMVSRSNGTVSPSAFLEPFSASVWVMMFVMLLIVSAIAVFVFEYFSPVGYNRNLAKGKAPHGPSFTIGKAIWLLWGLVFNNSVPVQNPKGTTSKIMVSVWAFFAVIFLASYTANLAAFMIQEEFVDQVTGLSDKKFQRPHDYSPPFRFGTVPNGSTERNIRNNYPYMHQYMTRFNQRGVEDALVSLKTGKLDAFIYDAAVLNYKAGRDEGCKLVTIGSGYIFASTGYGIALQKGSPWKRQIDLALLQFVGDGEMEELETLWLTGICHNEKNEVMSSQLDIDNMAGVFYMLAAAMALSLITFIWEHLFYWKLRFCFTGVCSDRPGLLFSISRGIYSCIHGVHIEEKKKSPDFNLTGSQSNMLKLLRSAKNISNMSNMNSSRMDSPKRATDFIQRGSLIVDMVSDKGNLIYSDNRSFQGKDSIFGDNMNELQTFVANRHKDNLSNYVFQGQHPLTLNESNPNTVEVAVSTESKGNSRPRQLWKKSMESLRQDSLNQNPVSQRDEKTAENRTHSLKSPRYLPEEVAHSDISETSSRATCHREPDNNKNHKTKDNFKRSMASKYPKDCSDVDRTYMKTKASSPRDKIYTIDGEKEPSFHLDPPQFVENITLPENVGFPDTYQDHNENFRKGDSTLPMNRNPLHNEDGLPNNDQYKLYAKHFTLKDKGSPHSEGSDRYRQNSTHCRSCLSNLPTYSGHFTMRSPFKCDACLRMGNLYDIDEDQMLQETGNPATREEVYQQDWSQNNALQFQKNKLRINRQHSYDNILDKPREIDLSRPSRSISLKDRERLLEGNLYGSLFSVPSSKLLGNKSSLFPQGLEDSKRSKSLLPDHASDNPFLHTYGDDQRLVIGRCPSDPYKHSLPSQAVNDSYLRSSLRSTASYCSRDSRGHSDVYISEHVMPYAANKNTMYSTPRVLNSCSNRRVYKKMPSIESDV
Chain of Acetylcholinesterase (P22303 whole entry): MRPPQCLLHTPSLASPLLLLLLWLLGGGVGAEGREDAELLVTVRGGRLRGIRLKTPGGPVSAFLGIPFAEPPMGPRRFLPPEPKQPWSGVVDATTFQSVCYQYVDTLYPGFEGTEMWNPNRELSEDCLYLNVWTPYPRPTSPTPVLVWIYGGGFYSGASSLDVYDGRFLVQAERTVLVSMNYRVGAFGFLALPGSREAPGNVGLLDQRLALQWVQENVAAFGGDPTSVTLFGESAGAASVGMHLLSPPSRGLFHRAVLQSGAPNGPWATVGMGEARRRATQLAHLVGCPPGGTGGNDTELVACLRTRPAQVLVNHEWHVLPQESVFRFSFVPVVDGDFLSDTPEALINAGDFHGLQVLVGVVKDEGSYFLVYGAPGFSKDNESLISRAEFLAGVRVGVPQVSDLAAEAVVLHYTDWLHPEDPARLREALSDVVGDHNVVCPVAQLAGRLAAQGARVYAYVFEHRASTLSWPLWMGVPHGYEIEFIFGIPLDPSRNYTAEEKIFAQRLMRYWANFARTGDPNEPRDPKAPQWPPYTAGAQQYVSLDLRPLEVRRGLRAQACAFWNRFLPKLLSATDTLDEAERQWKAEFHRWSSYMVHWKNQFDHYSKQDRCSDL
Chain of Cholinesterase (P06276 whole entry): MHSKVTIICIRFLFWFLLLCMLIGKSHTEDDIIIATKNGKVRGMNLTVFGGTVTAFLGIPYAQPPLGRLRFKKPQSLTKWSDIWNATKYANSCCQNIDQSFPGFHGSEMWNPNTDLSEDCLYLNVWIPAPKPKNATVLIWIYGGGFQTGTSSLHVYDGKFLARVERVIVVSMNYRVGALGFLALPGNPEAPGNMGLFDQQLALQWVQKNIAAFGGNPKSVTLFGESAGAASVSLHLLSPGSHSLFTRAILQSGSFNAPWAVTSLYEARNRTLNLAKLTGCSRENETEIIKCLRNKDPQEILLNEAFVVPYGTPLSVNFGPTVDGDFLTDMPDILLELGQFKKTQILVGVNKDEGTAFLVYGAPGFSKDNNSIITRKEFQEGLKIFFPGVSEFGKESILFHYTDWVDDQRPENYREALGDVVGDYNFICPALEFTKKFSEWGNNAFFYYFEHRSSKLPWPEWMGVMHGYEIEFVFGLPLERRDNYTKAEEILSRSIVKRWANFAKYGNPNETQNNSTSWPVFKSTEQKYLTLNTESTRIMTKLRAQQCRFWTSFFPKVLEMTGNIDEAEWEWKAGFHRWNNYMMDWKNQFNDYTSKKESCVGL
Chain of Glutamate NMDA receptor; Grin1/Grin2b (Q00960 whole entry, other chains not shown): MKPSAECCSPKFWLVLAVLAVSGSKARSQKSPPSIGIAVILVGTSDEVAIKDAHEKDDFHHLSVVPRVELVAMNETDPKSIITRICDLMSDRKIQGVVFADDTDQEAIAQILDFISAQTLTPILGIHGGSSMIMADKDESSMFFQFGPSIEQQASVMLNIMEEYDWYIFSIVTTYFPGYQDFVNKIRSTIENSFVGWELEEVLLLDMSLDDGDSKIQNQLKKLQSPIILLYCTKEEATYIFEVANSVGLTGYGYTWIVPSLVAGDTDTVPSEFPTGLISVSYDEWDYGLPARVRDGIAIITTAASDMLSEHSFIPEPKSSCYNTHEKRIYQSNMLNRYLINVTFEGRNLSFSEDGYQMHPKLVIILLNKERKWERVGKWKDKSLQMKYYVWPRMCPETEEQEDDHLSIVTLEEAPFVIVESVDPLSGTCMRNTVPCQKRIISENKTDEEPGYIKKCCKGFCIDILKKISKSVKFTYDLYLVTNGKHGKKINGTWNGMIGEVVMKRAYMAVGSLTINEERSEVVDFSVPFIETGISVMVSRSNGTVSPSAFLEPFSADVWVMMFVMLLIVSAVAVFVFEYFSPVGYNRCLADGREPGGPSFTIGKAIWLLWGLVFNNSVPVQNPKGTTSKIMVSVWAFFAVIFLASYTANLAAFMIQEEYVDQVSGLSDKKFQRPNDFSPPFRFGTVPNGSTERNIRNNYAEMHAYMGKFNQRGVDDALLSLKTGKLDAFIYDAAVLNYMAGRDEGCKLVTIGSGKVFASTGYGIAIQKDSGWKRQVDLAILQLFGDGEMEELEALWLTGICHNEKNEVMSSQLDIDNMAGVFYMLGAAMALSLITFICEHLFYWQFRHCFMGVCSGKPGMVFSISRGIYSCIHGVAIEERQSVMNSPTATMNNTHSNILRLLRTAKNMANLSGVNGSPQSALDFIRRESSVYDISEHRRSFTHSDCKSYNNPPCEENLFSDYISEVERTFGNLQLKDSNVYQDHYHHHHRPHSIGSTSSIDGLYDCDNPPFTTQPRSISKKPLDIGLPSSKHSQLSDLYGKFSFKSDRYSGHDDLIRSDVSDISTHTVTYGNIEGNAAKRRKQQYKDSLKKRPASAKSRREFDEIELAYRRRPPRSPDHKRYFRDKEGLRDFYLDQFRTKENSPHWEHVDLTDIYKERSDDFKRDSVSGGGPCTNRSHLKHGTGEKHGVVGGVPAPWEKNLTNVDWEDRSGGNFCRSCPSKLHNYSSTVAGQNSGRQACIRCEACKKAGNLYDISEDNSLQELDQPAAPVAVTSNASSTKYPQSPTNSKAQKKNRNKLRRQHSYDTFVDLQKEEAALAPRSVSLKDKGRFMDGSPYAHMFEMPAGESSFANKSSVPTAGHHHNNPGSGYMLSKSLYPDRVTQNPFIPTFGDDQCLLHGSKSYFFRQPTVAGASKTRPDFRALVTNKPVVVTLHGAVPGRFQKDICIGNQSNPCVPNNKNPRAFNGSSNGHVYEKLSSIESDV

SMILES: COc1ccc2c3c1O[C@H]1C[C@@H](O)C=C[C@@]31CCN(CC#CCNC13CC4CC(C)(CC(C)(C4)C1)C3)C2
- IC50 (Acetylcholinesterase): 762 nM
- half-life at 2 µM [1]: > 2 h
- solubility kinetic at 24 h, 250 µM [2]: 230 µM (≈ 116 µg/mL)
- Ratio IC50 (Rattus norvegicus): 0.75
- IC50 (Cholinesterase): 5080 nM
- IC50 [3]: 11600 nM
- IC50 [4]: 15500 nM
- half-life at 5 µM [5]: < 0.0833 h

SMILES: COc1ccc2c3c1O[C@H]1C[C@@H](O)C=C[C@@]31CCN(CCCCNC13CC4CC(C)(CC(C)(C4)C1)C3)C2
- IC50 (Acetylcholinesterase): 1130 nM
- half-life at 2 µM [1]: 1.62 h
- solubility kinetic at 24 h, 250 µM [2]: 242 µM (≈ 123 µg/mL)
- Vd [6]: 78 L/kg
- Ratio IC50 (Rattus norvegicus): 4
- Cmax [7]: 208 ng/mL
- clearance [8]: 43 mL/min/kg
- IC50 (Cholinesterase): 1770 nM
- half-life at 5 µM [9]: > 1 h
- concentration at 0.5 h [10]: 95 ng/g
- IC50 [3]: 5740 nM
- concentration at 2 h [11]: 70 ng/g
- AUC at 4 h [12]: 290 ng·h/mL
- concentration at 4 h [13]: 310 ng/g
- IC50 [4]: 1450 nM
- half-life [14]: 20.8 h
- concentration at 1 h [15]: 115 ng/g
- half-life at 5 µM [5]: > 1 h
- Tmax [16]: 5 min

SMILES: COc1ccc2c3c1O[C@H]1C[C@@H](O)C=C[C@@]31CCN(C/C=C/CNC13CC4CC(C)(CC(C)(C4)C1)C3)C2
- IC50 (Acetylcholinesterase): 115 nM
- half-life at 2 µM [1]: > 2 h
- solubility kinetic at 24 h, 250 µM [2]: 237 µM (≈ 120 µg/mL)
- Vd [6]: 19 L/kg
- Ratio IC50 (Rattus norvegicus): 11
- Cmax [7]: 202 ng/mL
- clearance [8]: 161 mL/min/kg
- IC50 (Cholinesterase): 421 nM
- half-life at 5 µM [9]: > 1 h
- concentration at 0.5 h [10]: 281 ng/g
- IC50 [3]: 14500 nM
- concentration at 2 h [11]: 243 ng/g
- AUC at 4 h [12]: 280 ng·h/mL
- concentration at 4 h [13]: 96 ng/g
- IC50 [4]: 1320 nM
- half-life [14]: 1.37 h
- concentration at 1 h [15]: 256 ng/g
- half-life at 5 µM [5]: 0.75 h
- Tmax [16]: 5 min
